The subject of assay [1] is Plasmodium berghei. The assay is described as follows: Antiplasmodial activity against firefly luciferase expressing liver stage Plasmodium berghei infected in human Huh-7 cells assessed as reduction in parasite growth at 1 to 10 uM measured after 48 hrs post infection by […] luminescence assay. It is filed as functional, organism-based. The conditions noted are these: dose 1-10 µM. The method in brief: (§1)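 Huh7 cells in supplemented RPMI 1640 seeded the day before; ~1 h before infection, medium switched to infection medium with gentamicin, amphotericin B and compound. Cells then infected with PbGFP-Luccon sporozoites from Anopheles stephensi salivary glands. At 48 h, parasite load read as luciferase luminescence in lysates, normalized to 0.01% DMSO control; IC50 by nonlinear regression.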

For assay [2], the system named is Plasmodium falciparum. The assay can be described thus: Antiplasmodial activity against Plasmodium falciparum NF54-gexp02-Tom gametocytes infected in human erythrocyte at 5 uM by giemsa staining based light microscopy analysis relative to control. Format: functional.
The subject of assay [3] is Plasmodium falciparum. The assay can be described thus: Antiplasmodial activity against blood stage chloroquine-sensitive Plasmodium falciparum 3D7 infected in human erythrocyte incubated for 48 hrs by Syto11 staining based flow cytometry analysis. It is filed as functional, organism-based. The conditions noted are these: 3D7, Erythrocyte. Summed up: (§2)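 3D7 asexual parasites grown in group B erythrocytes, 3% hematocrit, RPMI with 0.5% Albumax II and 2 mM L-glutamine, 37 °C, 5% O2/5% CO2/90% N2. Rings synchronized by 5% sorbitol, then exposed 48 h to compounds (0.0000256–10 μM). Syto11 nuclear stain and flow cytometry (488 nm excitation, 530/30 emission). Inhibition scaled to untreated (0%) and chloroquine-treated (100%) cultures; IC50 by sigmoidal fit.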

A further assay concerns Huh-7. The assay is described as follows: Cytotoxicity against human Huh-7 cells assessed as reduction in cell confluency at 10 uM measured after 48 hrs by Alamar blue staining based analysis relative to control. Format: functional. Further details: scale not given: the % may be the effect or the level left.
In assay [4] the test system is Plasmodium falciparum. The assay can be described thus: Antiplasmodial activity against Plasmodium falciparum NF54-gexp02-Tom gametocytes infected in human erythrocyte by giemsa staining based light microscopy analysis. Format: functional, organism-based. Summed up:
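NF54-gexp02-Tom line (tdTomato under early gametocyte promoter) grown in group B human erythrocytes, 3% hematocrit, RPMI with 10% human plasma and 2 mM choline chloride, 37 °C, 5% O2/5% CO2/90% N2. Sexual conversion induced by choline removal plus sorbitol synchronization; compounds 0.0048–100 μM present throughout.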

For assay [5], the system named is Plasmodium berghei. The assay is described as follows: Antiplasmodial activity against firefly luciferase expressing liver stage Plasmodium berghei infected in human Huh-7 cells assessed as reduction in parasite growth measured after 48 hrs post infection by […] luminescence assay. It is filed as functional, organism-based. As to conditions: Huh-7, 48 h. Summed up:
as §1

The subject of assay [6] is Plasmodium falciparum. The assay can be described thus: Antiplasmodial activity against blood stage chloroquine-sensitive Plasmodium falciparum 3D7 infected in human erythrocyte. Format: functional, organism-based. The conditions noted are these: 3D7, Erythrocyte. Summed up:
as §2

Assay [7] relates to Plasmodium berghei. The assay can be described thus: Antiplasmodial activity against firefly luciferase expressing liver stage Plasmodium berghei infected in human Huh-7 cells measured after 48 hrs post infection by […] luminescence assay. It is filed as functional, organism-based. As to conditions: Huh-7, 48 h. The method in brief:
as §1

The source made the active and inactive calls. No cut-off for these calls is given here.

As for `COc1cc(NCCCCNC(=O)/C=C/c2ccc(OC)c(OC)c2)c2nc3cc(Cl)ccc3cc2c1`, the outcome with Plasmodium berghei [1] was Active. In the assay on Plasmodium falciparum [2], this compound had an Activity of 15%.

As for `COc1cc(NCCCCNC(=O)/C=C/c2ccc([N+](=O)[O-])cc2)c2nc3cc(Cl)ccc3cc2c1`, the result with Plasmodium berghei [1] was Active. The IC50 in the assay with Plasmodium falciparum [3] stood at 3.82 µM; with Plasmodium falciparum [4] it was 16.3 µM; in the assay on Plasmodium berghei [5] it was 1.19 µM. Further, the Activity in the assay with Huh-7 is about 75%; with Plasmodium falciparum [2] it was over 40%.

Regarding `COc1cc(NCCCCNC(=O)/C=C/c2ccc(Cl)cc2)c2nc3cc(Cl)ccc3cc2c1`, the outcome in the assay on Plasmodium berghei [1] was Active. Moreover, the Activity with Huh-7 is given as about 75%; in the assay on Plasmodium falciparum [2] it was 15%. For the same compound, the concentration for half-maximal inhibition (IC50) in the assay with Plasmodium berghei [5] was 0.998 µM.

On to `COc1cc(NCCCCNC(=O)/C=C/c2ccccc2)c2nc3cc(Cl)ccc3cc2c1`, for which, in the assay on Plasmodium berghei [1], the result was Active. Also, the half-inhibitory concentration (IC50) in the assay on Plasmodium falciparum [3] was over 70 µM; in the assay with Plasmodium falciparum [4], 6.66 µM; in the assay with Plasmodium berghei [5], 0.496 µM. Moreover, the Activity is reported as about 75% with Huh-7 and over 40% with Plasmodium falciparum [2].

Regarding `COc1cc(NC(C)CCCN)c2ncccc2c1` (stereo not given) [PRIMAQUINE], in the assay with Plasmodium berghei [5], the IC50 stood at 12.3 µM.

On to `COc1cc(NCCCCNC(=O)/C=C/c2ccc(N(C)C)cc2)c2nc3cc(Cl)ccc3cc2c1`, for which the outcome in the assay on Plasmodium berghei [1] was Active. This compound also came in with an Activity with Plasmodium falciparum [2] of 15%.

For the compound `COc1cc(NCCCCNC(=O)/C=C/c2ccc(C(C)C)cc2)c2nc3cc(Cl)ccc3cc2c1`, the outcome in the assay with Plasmodium berghei [1] was Active. The concentration for half-maximal inhibition (IC50) with Plasmodium berghei [5] was 0.129 µM.

For `COc1cc(NCCCCN)c2nc3cc(Cl)ccc3cc2c1`, the IC50 in the assay on Plasmodium falciparum [6] was found to be 5.64 µM; with Plasmodium berghei [7], 2.22 µM.

As to `COc1cc(NCCCCNC(=O)/C=C/c2ccc(Br)cc2)c2nc3cc(Cl)ccc3cc2c1`, the outcome with Plasmodium berghei [1] was Active. In the assay on Plasmodium falciparum [2], this compound yielded an Activity of 15%.

With `COc1cc(NCCCCNC(=O)/C=C/c2ccc(C)cc2)c2nc3cc(Cl)ccc3cc2c1`, in the assay with Plasmodium berghei [1], the outcome was Active. Further, the half-inhibitory concentration (IC50) in the assay on Plasmodium falciparum [3] was 10.8 µM; in the assay with Plasmodium falciparum [4], 0.63 µM. In the assay with Plasmodium falciparum [2], this compound gave an Activity of over 40%.

For `COc1ccc(/C=C/C(=O)NCCCCNc2cc(OC)cc3cc4ccc(Cl)cc4nc23)cc1`, the outcome in the assay with Plasmodium berghei [1] was Active. The figures for the IC50 in the assay with Plasmodium falciparum [3], in the assay on Plasmodium falciparum [4] and in the assay with Plasmodium berghei [5] were 10.3 µM, 0.52 µM and 1.18 µM, respectively. In addition, the Activity with Huh-7 was about 75%; in the assay with Plasmodium falciparum [2], over 40%.

For `COc1cc(NCCCCNC(=O)/C=C/c2ccc(F)cc2)c2nc3cc(Cl)ccc3cc2c1`, the outcome with Plasmodium berghei [1] was Active. For the same compound, the values for the half-inhibitory concentration (IC50) in the assay with Plasmodium falciparum [3] and in the assay on Plasmodium berghei [5] were 5.83 µM and 0.884 µM, respectively. For the same compound, the Activity in the assay on Huh-7 is recorded as about 75%; with Plasmodium falciparum [2] it was 15%.

Regarding `COc1cc(NCCCCNC(=O)/C=C/c2ccc(C(F)(F)F)cc2)c2nc3cc(Cl)ccc3cc2c1`, in the assay on Plasmodium berghei [1], the outcome was Active. Also, the Activity in the assay on Plasmodium falciparum [2] is recorded as 15%.

For `COc1cc(NCCCCNC(=O)/C=C/c2cccc(F)c2)c2nc3cc(Cl)ccc3cc2c1`, the outcome in the assay with Plasmodium berghei [1] was Active. In addition, the concentration for half-maximal inhibition (IC50) with Plasmodium falciparum [3] was determined as 4.34 µM; with Plasmodium falciparum [4] it was 0.14 µM; in the assay with Plasmodium berghei [5] it was 0.561 µM. Moreover, the Activity is reported as about 75% in the assay with Huh-7 and over 40% in the assay on Plasmodium falciparum [2].
